Converted amounts (≈) assume the structure as drawn. Numbered stars: 1 amine (or outer) side, 2 acyl side, 3 side chain; on linkers, the order of the positions; unused ones are H or OH. Bridge positions count the residues as written; N and C are the ends. Square brackets hold non-standard residues; d marks the D form. Peptide text beside a SMILES is read from it. * marks the point of attachment. Orn(4R-OH,5R-OH) = O=C([C@H](C[C@@H](O)[C@@H](O)N[*:3])N[*:1])[*:2]; hTyr(3S-OH,4S-OH) = N[C@H](C(=O)O)[C@H](O)[C@@H](O)c1ccc(O)cc1; Pro(3S-OH,4S-Me) = C[C@H]1CN[C@H](C(=O)O)[C@H]1O; X25 = CCCCCCCCCCCCC(Oc1ccc(-c2ccccc2)cc1)C(=O)*; X18 = O=C(c1ccc(C#Cc2ccc(-c3ccccc3)cc2)cc1)*; X11 = CCC(CC)COc1ccc(-c2ccc(C(=O)*)cc2)cc1; X13 = O=C(CCCCCCCCCCOc1ccc(-c2ccccc2)cc1)*; X22 = O=C(c1ccc(-c2ccc(OCC3CCCC3)cc2)cc1)*; X24 = CCCCC(Oc1ccc(-c2ccccc2)cc1)C(=O)*; X10 = CCCCc1ccc(COc2ccc(C(=O)*)cc2)cc1; X26 = CCCCOc1ccc(Cc2ccc(C(=O)*)cc2)cc1; X28 = CCCCOc1ccc(Oc2ccc(C(=O)*)cc2)cc1; X23 = O=C(CCCCCOc1ccc(-c2ccccc2)cc1)*; X27 = CCCCCCCCCCOc1cc2ccccc2cc1C(=O)*; X12 = CCCCCCCCCCOCCOc1ccc(C(=O)*)cc1; X15 = CCCCCCOc1ccc2cc(C(=O)*)ccc2c1; X19 = CCCCCCCCOCCOc1ccc(C(=O)*)cc1; X30 = CCCCCCOc1cc2ccccc2cc1C(=O)*; Hyp = O=C(O)[C@@H]1C[C@@H](O)CN1; X29 = CCCCCOCCOc1ccc(C(=O)*)cc1
Legend:
Candida albicans [1] = test: Antifungal activity against Candida albicans; format: functional
How it was run: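 Broth microdilution, C. albicans A26 (ATCC 62342) grown on Sabouraud dextrose agar at 35 °C; inoculum 1 × 10^5 conidia/mL in antibiotic 3 broth. Compounds dissolved at 1.0 mg/mL in methanol, 2-fold serial dilutions from 80 µg/mL, duplicate. Read after 48 h at 35 °C. MIC = lowest concentration completely inhibiting visible growth.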

Candida albicans [2] = test: In vivo antifungal activity administered intraperitoneally against Candida albicans infections in mice.; format: functional; details: ip
How it was run: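 Male ICR mice (18-20 g), X-irradiated with 400 r 24 h before iv tail-vein infection with 2 × 10^6 C. albicans A26 cells in saline. Compounds suspended in β-cyclodextrin, given parenterally at 0, 4, 24 and 48 h post-infection. 10 mice per dose, top dose 10 mg/kg with 2-fold dilutions down to 0.039 mg/kg. 7-day survival; ED50 by Reed-Muench.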

[3] = target: Beta-1,3-glucan synthase (Candida albicans) (UniProt O13428); test: In vitro inhibition of glucan synthase obtained from Candida albicans at a concentration of 10 ug/mL.
Beta-1,3-glucan synthase (Candida albicans), sequence (O13428 as listed by the source): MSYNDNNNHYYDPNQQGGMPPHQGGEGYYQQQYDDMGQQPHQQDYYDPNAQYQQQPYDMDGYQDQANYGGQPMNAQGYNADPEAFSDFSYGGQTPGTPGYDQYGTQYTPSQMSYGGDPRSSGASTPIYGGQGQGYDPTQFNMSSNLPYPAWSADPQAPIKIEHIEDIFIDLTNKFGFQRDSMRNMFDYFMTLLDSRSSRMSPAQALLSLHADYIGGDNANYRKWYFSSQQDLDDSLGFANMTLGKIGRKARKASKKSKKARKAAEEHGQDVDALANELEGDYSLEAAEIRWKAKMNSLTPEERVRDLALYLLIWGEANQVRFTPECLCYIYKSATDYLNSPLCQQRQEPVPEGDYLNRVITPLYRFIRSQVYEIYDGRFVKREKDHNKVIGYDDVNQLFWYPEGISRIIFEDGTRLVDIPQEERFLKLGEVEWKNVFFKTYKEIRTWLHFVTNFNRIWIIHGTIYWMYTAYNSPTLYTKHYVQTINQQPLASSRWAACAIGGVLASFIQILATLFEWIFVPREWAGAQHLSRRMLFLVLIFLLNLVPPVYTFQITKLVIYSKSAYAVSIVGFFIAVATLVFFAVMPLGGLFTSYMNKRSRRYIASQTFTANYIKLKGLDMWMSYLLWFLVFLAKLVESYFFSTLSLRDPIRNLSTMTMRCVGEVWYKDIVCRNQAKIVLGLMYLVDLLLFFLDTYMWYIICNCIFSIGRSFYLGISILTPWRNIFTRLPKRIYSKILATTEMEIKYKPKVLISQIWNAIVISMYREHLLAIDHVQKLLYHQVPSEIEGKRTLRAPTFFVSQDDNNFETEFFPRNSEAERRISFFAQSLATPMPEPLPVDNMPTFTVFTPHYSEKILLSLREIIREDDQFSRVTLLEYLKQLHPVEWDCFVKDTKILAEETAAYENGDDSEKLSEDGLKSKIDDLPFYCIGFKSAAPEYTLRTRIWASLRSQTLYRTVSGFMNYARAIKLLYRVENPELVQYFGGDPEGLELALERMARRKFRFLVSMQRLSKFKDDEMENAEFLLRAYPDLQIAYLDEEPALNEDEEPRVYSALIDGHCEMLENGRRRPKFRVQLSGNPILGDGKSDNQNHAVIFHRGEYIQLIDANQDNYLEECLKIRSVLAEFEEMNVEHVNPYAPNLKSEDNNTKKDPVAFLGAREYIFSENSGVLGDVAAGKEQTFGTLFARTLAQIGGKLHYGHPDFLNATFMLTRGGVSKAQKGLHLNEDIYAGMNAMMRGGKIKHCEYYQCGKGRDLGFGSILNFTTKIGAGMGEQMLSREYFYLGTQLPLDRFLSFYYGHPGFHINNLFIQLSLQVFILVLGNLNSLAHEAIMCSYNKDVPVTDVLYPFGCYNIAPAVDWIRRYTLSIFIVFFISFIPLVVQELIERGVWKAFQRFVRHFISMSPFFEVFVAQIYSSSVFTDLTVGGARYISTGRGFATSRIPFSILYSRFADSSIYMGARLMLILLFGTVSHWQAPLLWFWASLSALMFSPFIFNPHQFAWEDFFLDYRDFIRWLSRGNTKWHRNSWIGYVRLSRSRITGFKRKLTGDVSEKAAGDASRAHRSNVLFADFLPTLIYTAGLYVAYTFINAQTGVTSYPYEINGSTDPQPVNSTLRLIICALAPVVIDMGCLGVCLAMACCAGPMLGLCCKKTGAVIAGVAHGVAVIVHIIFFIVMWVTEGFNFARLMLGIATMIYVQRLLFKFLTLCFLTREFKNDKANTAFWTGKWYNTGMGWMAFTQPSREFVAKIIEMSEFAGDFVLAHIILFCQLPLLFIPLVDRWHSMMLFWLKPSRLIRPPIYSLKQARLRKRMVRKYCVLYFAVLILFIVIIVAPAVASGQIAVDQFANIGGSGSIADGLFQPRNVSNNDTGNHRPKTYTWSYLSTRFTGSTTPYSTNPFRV
How it was run: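 Purified, solubilized β-(1,3)-D-glucan synthase prepared from C. albicans. Percent inhibition measured at 10 µg/mL compound, single determination.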

CCCCc1ccc(COc2ccc(C(=O)N[C@H]3C[C@@H](O)[C@@H](O)NC(=O)[C@@H]4[C@@H](O)[C@@H](C)CN4C(=O)[C@H]([C@@H](C)O)NC(=O)[C@H]([C@H](O)[C@@H](O)c4ccc(O)cc4)NC(=O)[C@@H]4C[C@@H](O)CN4C(=O)[C@H]([C@@H](C)O)NC3=O)cc2)cc1 (X10-[Orn(4R-OH,5R-OH)]T[Hyp][hTyr(3S-OH,4S-OH)]T[Pro(3S-OH,4S-Me)]; lactam 1-C)
MIC (Candida albicans [1]): 0.156 µg/mL (≈ 0.147 µM) | ED50 (Candida albicans [2]): 6.7 mg/kg | inhibition [3]: 68.9%

CCC(CC)COc1ccc(-c2ccc(C(=O)N[C@H]3C[C@@H](O)[C@@H](O)NC(=O)[C@@H]4[C@@H](O)[C@@H](C)CN4C(=O)[C@H]([C@@H](C)O)NC(=O)[C@H]([C@H](O)[C@@H](O)c4ccc(O)cc4)NC(=O)[C@@H]4C[C@@H](O)CN4C(=O)[C@H]([C@@H](C)O)NC3=O)cc2)cc1 (X11-[Orn(4R-OH,5R-OH)]T[Hyp][hTyr(3S-OH,4S-OH)]T[Pro(3S-OH,4S-Me)]; lactam 1-C)
MIC (Candida albicans [1]): 0.039 µg/mL (≈ 0.0362 µM) | ED50 (Candida albicans [2]): 4.6 mg/kg

CCCCCCCCCCOCCOc1ccc(C(=O)N[C@H]2C[C@@H](O)[C@@H](O)NC(=O)[C@@H]3[C@@H](O)[C@@H](C)CN3C(=O)[C@H]([C@@H](C)O)NC(=O)[C@H]([C@H](O)[C@@H](O)c3ccc(O)cc3)NC(=O)[C@@H]3C[C@@H](O)CN3C(=O)[C@H]([C@@H](C)O)NC2=O)cc1 (X12-[Orn(4R-OH,5R-OH)]T[Hyp][hTyr(3S-OH,4S-OH)]T[Pro(3S-OH,4S-Me)]; lactam 1-C)
MIC (Candida albicans [1]): 0.625 µg/mL (≈ 0.567 µM) | ED50 (Candida albicans [2]): 9.5 mg/kg | inhibition [3]: 71.4%

C[C@@H](O)[C@@H]1NC(=O)[C@H]([C@H](O)[C@@H](O)c2ccc(O)cc2)NC(=O)[C@@H]2C[C@@H](O)CN2C(=O)[C@H]([C@@H](C)O)NC(=O)[C@@H](NC(=O)CCCCCCCCCCOc2ccc(-c3ccccc3)cc2)C[C@@H](O)[C@@H](O)NC(=O)[C@@H]2[C@@H](O)[C@@H](C)CN2C1=O (X13-[Orn(4R-OH,5R-OH)]T[Hyp][hTyr(3S-OH,4S-OH)]T[Pro(3S-OH,4S-Me)]; lactam 1-C)
MIC (Candida albicans [1]): 0.02 µg/mL (≈ 0.0176 µM) | ED50 (Candida albicans [2]): 7.4 mg/kg | inhibition [3]: 80.2%

CCCCCCOc1ccc2cc(C(=O)N[C@H]3C[C@@H](O)[C@@H](O)NC(=O)[C@@H]4[C@@H](O)[C@@H](C)CN4C(=O)[C@H]([C@@H](C)O)NC(=O)[C@H]([C@H](O)[C@@H](O)c4ccc(O)cc4)NC(=O)[C@@H]4C[C@@H](O)CN4C(=O)[C@H]([C@@H](C)O)NC3=O)ccc2c1 (X15-[Orn(4R-OH,5R-OH)]T[Hyp][hTyr(3S-OH,4S-OH)]T[Pro(3S-OH,4S-Me)]; lactam 1-C)
MIC (Candida albicans [1]): 0.039 µg/mL (≈ 0.0371 µM) | ED50 (Candida albicans [2]): 2.8 mg/kg | inhibition [3]: 77.7%

C[C@@H](O)[C@@H]1NC(=O)[C@H]([C@H](O)[C@@H](O)c2ccc(O)cc2)NC(=O)[C@@H]2C[C@@H](O)CN2C(=O)[C@H]([C@@H](C)O)NC(=O)[C@@H](NC(=O)c2ccc(C#Cc3ccc(-c4ccccc4)cc3)cc2)C[C@@H](O)[C@@H](O)NC(=O)[C@@H]2[C@@H](O)[C@@H](C)CN2C1=O (X18-[Orn(4R-OH,5R-OH)]T[Hyp][hTyr(3S-OH,4S-OH)]T[Pro(3S-OH,4S-Me)]; lactam 1-C)
MIC (Candida albicans [1]): 0.078 µg/mL (≈ 0.0723 µM) | ED50 (Candida albicans [2]): 1.7 mg/kg | inhibition [3]: 78.2%

CCCCCCCCOCCOc1ccc(C(=O)N[C@H]2C[C@@H](O)[C@@H](O)NC(=O)[C@@H]3[C@@H](O)[C@@H](C)CN3C(=O)[C@H]([C@@H](C)O)NC(=O)[C@H]([C@H](O)[C@@H](O)c3ccc(O)cc3)NC(=O)[C@@H]3C[C@@H](O)CN3C(=O)[C@H]([C@@H](C)O)NC2=O)cc1 (X19-[Orn(4R-OH,5R-OH)]T[Hyp][hTyr(3S-OH,4S-OH)]T[Pro(3S-OH,4S-Me)]; lactam 1-C)
MIC (Candida albicans [1]): 2.5 µg/mL (≈ 2.33 µM) | ED50 (Candida albicans [2]): 4.4 mg/kg | inhibition [3]: 54.8%

C[C@@H](O)[C@@H]1NC(=O)[C@H]([C@H](O)[C@@H](O)c2ccc(O)cc2)NC(=O)[C@@H]2C[C@@H](O)CN2C(=O)[C@H]([C@@H](C)O)NC(=O)[C@@H](NC(=O)c2ccc(-c3ccc(OCC4CCCC4)cc3)cc2)C[C@@H](O)[C@@H](O)NC(=O)[C@@H]2[C@@H](O)[C@@H](C)CN2C1=O (X22-[Orn(4R-OH,5R-OH)]T[Hyp][hTyr(3S-OH,4S-OH)]T[Pro(3S-OH,4S-Me)]; lactam 1-C)
MIC (Candida albicans [1]): 0.039 µg/mL (≈ 0.0362 µM) | ED50 (Candida albicans [2]): 1.2 mg/kg

C[C@@H](O)[C@@H]1NC(=O)[C@H]([C@H](O)[C@@H](O)c2ccc(O)cc2)NC(=O)[C@@H]2C[C@@H](O)CN2C(=O)[C@H]([C@@H](C)O)NC(=O)[C@@H](NC(=O)CCCCCOc2ccc(-c3ccccc3)cc2)C[C@@H](O)[C@@H](O)NC(=O)[C@@H]2[C@@H](O)[C@@H](C)CN2C1=O (X23-[Orn(4R-OH,5R-OH)]T[Hyp][hTyr(3S-OH,4S-OH)]T[Pro(3S-OH,4S-Me)]; lactam 1-C)
MIC (Candida albicans [1]): 1.25 µg/mL (≈ 1.17 µM) | inhibition [3]: 69.1%

CCCCC(Oc1ccc(-c2ccccc2)cc1)C(=O)N[C@H]1C[C@@H](O)[C@@H](O)NC(=O)[C@@H]2[C@@H](O)[C@@H](C)CN2C(=O)[C@H]([C@@H](C)O)NC(=O)[C@H]([C@H](O)[C@@H](O)c2ccc(O)cc2)NC(=O)[C@@H]2C[C@@H](O)CN2C(=O)[C@H]([C@@H](C)O)NC1=O (stereo partly drawn) (X24-[Orn(4R-OH,5R-OH)]T[Hyp][hTyr(3S-OH,4S-OH)]T[Pro(3S-OH,4S-Me)]; lactam 1-C)
MIC (Candida albicans [1]): 80 µg/mL (≈ 75.2 µM) | inhibition [3]: 55.1%

CCCCCCCCCCCCC(Oc1ccc(-c2ccccc2)cc1)C(=O)N[C@H]1C[C@@H](O)[C@@H](O)NC(=O)[C@@H]2[C@@H](O)[C@@H](C)CN2C(=O)[C@H]([C@@H](C)O)NC(=O)[C@H]([C@H](O)[C@@H](O)c2ccc(O)cc2)NC(=O)[C@@H]2C[C@@H](O)CN2C(=O)[C@H]([C@@H](C)O)NC1=O (stereo partly drawn) (X25-[Orn(4R-OH,5R-OH)]T[Hyp][hTyr(3S-OH,4S-OH)]T[Pro(3S-OH,4S-Me)]; lactam 1-C)
MIC (Candida albicans [1]): 0.312 µg/mL (≈ 0.265 µM) | inhibition [3]: 83%

CCCCOc1ccc(Cc2ccc(C(=O)N[C@H]3C[C@@H](O)[C@@H](O)NC(=O)[C@@H]4[C@@H](O)[C@@H](C)CN4C(=O)[C@H]([C@@H](C)O)NC(=O)[C@H]([C@H](O)[C@@H](O)c4ccc(O)cc4)NC(=O)[C@@H]4C[C@@H](O)CN4C(=O)[C@H]([C@@H](C)O)NC3=O)cc2)cc1 (X26-[Orn(4R-OH,5R-OH)]T[Hyp][hTyr(3S-OH,4S-OH)]T[Pro(3S-OH,4S-Me)]; lactam 1-C)
MIC (Candida albicans [1]): > 20 µg/mL | inhibition [3]: 43.4%

CCCCCCCCCCOc1cc2ccccc2cc1C(=O)N[C@H]1C[C@@H](O)[C@@H](O)NC(=O)[C@@H]2[C@@H](O)[C@@H](C)CN2C(=O)[C@H]([C@@H](C)O)NC(=O)[C@H]([C@H](O)[C@@H](O)c2ccc(O)cc2)NC(=O)[C@@H]2C[C@@H](O)CN2C(=O)[C@H]([C@@H](C)O)NC1=O (X27-[Orn(4R-OH,5R-OH)]T[Hyp][hTyr(3S-OH,4S-OH)]T[Pro(3S-OH,4S-Me)]; lactam 1-C)
MIC (Candida albicans [1]): 20 µg/mL (≈ 18 µM) | inhibition [3]: 40.6%

CCCCOc1ccc(Oc2ccc(C(=O)N[C@H]3C[C@@H](O)[C@@H](O)NC(=O)[C@@H]4[C@@H](O)[C@@H](C)CN4C(=O)[C@H]([C@@H](C)O)NC(=O)[C@H]([C@H](O)[C@@H](O)c4ccc(O)cc4)NC(=O)[C@@H]4C[C@@H](O)CN4C(=O)[C@H]([C@@H](C)O)NC3=O)cc2)cc1 (X28-[Orn(4R-OH,5R-OH)]T[Hyp][hTyr(3S-OH,4S-OH)]T[Pro(3S-OH,4S-Me)]; lactam 1-C)
MIC (Candida albicans [1]): > 20 µg/mL | inhibition [3]: 66.7%

CCCCCOCCOc1ccc(C(=O)N[C@H]2C[C@@H](O)[C@@H](O)NC(=O)[C@@H]3[C@@H](O)[C@@H](C)CN3C(=O)[C@H]([C@@H](C)O)NC(=O)[C@H]([C@H](O)[C@@H](O)c3ccc(O)cc3)NC(=O)[C@@H]3C[C@@H](O)CN3C(=O)[C@H]([C@@H](C)O)NC2=O)cc1 (X29-[Orn(4R-OH,5R-OH)]T[Hyp][hTyr(3S-OH,4S-OH)]T[Pro(3S-OH,4S-Me)]; lactam 1-C)
MIC (Candida albicans [1]): > 20 µg/mL | inhibition [3]: 17.1%

CCCCCCOc1cc2ccccc2cc1C(=O)N[C@H]1C[C@@H](O)[C@@H](O)NC(=O)[C@@H]2[C@@H](O)[C@@H](C)CN2C(=O)[C@H]([C@@H](C)O)NC(=O)[C@H]([C@H](O)[C@@H](O)c2ccc(O)cc2)NC(=O)[C@@H]2C[C@@H](O)CN2C(=O)[C@H]([C@@H](C)O)NC1=O (X30-[Orn(4R-OH,5R-OH)]T[Hyp][hTyr(3S-OH,4S-OH)]T[Pro(3S-OH,4S-Me)]; lactam 1-C)
MIC (Candida albicans [1]): 20 µg/mL (≈ 19 µM) | inhibition [3]: 19.4%
